Shown are actives, neighbours in structure and some others; about 1.5% of the full set was active somewhere.
VLA-4 inh – inhibition in a human VLA-4 binding assay. VLA-4 expressing cells, ligand binding flow cytometry. inhibition, % (about 7 µM as worked out from the volumes in the protocol). 330,000 compounds, 0.2% hits; in the data active = inhibition above about 50%
Target sequence (P13612 whole entry, looked up): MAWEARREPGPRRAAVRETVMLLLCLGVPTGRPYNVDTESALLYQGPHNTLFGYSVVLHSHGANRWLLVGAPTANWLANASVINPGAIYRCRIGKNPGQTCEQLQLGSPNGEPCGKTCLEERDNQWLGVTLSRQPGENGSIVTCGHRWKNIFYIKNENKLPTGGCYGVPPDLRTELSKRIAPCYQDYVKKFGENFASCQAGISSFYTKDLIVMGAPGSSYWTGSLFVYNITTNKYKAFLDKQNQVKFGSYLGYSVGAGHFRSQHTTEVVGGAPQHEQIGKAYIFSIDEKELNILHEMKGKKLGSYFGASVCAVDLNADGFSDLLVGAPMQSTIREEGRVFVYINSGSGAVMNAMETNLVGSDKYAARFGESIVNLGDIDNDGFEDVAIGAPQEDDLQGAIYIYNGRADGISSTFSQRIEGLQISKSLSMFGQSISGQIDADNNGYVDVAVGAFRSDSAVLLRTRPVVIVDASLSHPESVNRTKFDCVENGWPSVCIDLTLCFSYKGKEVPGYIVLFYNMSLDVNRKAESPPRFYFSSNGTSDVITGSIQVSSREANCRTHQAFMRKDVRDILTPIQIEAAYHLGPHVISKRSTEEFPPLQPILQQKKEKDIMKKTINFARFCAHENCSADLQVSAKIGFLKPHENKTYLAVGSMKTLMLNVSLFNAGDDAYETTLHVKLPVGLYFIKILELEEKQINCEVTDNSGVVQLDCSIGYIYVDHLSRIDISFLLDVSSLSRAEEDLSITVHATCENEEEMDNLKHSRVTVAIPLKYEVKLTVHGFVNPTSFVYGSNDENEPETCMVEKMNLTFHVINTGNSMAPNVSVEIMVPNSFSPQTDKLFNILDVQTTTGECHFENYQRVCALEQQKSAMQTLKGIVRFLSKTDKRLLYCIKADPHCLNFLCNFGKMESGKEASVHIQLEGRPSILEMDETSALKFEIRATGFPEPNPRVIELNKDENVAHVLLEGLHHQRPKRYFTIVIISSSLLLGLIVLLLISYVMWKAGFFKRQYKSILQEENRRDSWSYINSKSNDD
CHT PAM – allosterically activates the human high affinity choline transporter | Q9GZV3 | CHT-expressing cells, membrane potential dye, choline EC20; hits give high values; LV-AA mutant CHT in HEK293 cells | B-score at 10 µM | 310,000 compounds, 0.49% hits | AID 488977;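 active = initial fluorescence not abnormally high and integrated response B-score, plate-corrected, over 3 SD above library mean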
CHT block – inhibits the human high affinity choline transporter; 310,000 compounds, 0.86% hits; CHT-expressing cells, membrane potential dye, choline response; hits give low values; Q9GZV3; B-score at 10 µM;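 active = B-score over 3 SD under the library average, and starting fluorescence ratio not unusually high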;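 also: choline stimulus applied at its EC90 after an EC20 pre-addition; B-score computed on integrated fluorescence ratio after choline addition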
T cell HTS – T cell immune modulation candidate | 2C CD8+ T cell-vesicle binding, flow cytometry; hits give low values | response (vesicle binding), % at 7 µM | 330,000 compounds, 0.068% hits;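 active = response, share of CD8 T cells binding vesicles, and their 90th percentile fluorescence all below set limits, cut at about 80% in these data, passing the limit was not always enough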;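 also: values below 100% mean blocked vesicle binding to the CD8+ T cells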
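Benchmarks: naked versus QL9-loaded vesicles / Assay system: purified 2C TCR transgenic mouse naive CD8+ T cells / Technique: high-throughput flow cytometry with anti-B7-1 and anti-CD8 staining / Timing: Cell–vesicle co-incubation 1.5 h at 37 °C, staining 20 min on ice / Read-out: percent CD8+ FL2 mean versus row control / Probe or stimulus: QL9-loaded Drosophila micro-vesicles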
VLA-4 mod pick – human VLA-4 allosteric modulation in cherry picked compounds; shares compounds with VLA-4 inh; U937 cells, HUTS-21 LIBS mAb binding, flow cytometry; LDV ligand present at threefold Kd; inhibition, % at 6.7 µM; 1,300 compounds, 2% hits; AID 2813; in the data active = inhibition above about 40%;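 also: 0% = ligand without compound and 100% = no ligand background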
Starred values were filed as active, the others as inactive.

`CCCCn1c(N)c(N(CCOC)C(=O)COC(=O)COc2cccc(C(C)=O)c2)c(=O)[nH]c1=O` gave VLA-4 inh 0.5, CHT PAM inactive, CHT block inactive and T cell HTS 341.8.
For Cc1ccc(-c2nnc(N)s2)cc1 the results were VLA-4 inh 45.6, CHT PAM inactive, CHT block inactive, T cell HTS 181.4 and VLA-4 mod pick -4.5.
Screening COC(=O)COc1ccc(NC(=O)C(c2ccccc2)c2ccccc2)cc1 returned VLA-4 inh 49.9*, CHT PAM inactive, CHT block inactive, T cell HTS 559.0 and VLA-4 mod pick 13.6.
`Cc1cc(=O)oc2c3c(cc(OCC(=O)N[C@@H](Cc4ccccc4)C(=O)O)c12)OC(C)(C)CC3` gave VLA-4 inh 50.2*, CHT PAM inactive, CHT block inactive, T cell HTS 383.9 and VLA-4 mod pick 6.1.
`Oc1ccc(/C=N/Nc2nn3cnnc3c3ccccc23)cc1` gave VLA-4 inh 4.3, CHT PAM inactive, CHT block inactive and T cell HTS 366.3.
CN1CCN(c2nc(-c3ccccc3O)nc3ccccc23)CC1 was read as VLA-4 inh 46.6, CHT PAM inactive, CHT block inactive, T cell HTS 72.9 and VLA-4 mod pick 7.0.
`O=C(OCc1cc(=O)n2ccsc2n1)c1ccccc1NCCO` gave VLA-4 inh 0.0 and T cell HTS 972.7.
`O=C(N/N=C/c1ccc(Cl)cc1)c1cc(-c2cccnc2)nc2ccccc12` gave VLA-4 inh 49.9*, CHT PAM inactive, CHT block inactive, T cell HTS 178.9 and VLA-4 mod pick 18.3.
For CCOC(=O)c1c(NC(=O)C2c3ccccc3Oc3ccccc32)sc(C(C)=O)c1C the results were VLA-4 inh -8.8, CHT PAM inactive, CHT block inactive, T cell HTS 493.5 and VLA-4 mod pick 0.0.
Screening O=c1c(O)c(-c2cc(O)c(O)c(O)c2)oc2cc(O)cc(O)c12 returned VLA-4 inh 56.1*, CHT PAM inactive, CHT block inactive, T cell HTS 556.3 and VLA-4 mod pick 5.1.
CCOc1ccccc1NC(=O)Cn1c(=O)oc2cc(Cl)ccc21 was read as VLA-4 inh 13.2, CHT PAM inactive, CHT block inactive, T cell HTS 218.9 and VLA-4 mod pick 1.6.
O=C1CCC(c2ccc3c(c2)CCC3)=NN1 was read as VLA-4 inh 53.5*, CHT PAM inactive, CHT block inactive, T cell HTS 261.9 and VLA-4 mod pick 1.3.
For CC(NC(=O)c1ccc(S(=O)(=O)Nc2ccccc2Cl)cc1)c1ccncc1 (centres undefined) the results were VLA-4 inh 7.9 and T cell HTS 154.0.
Screening Nc1ccccc1Sc1c[nH]c2ccccc12 returned VLA-4 inh -3.5, CHT PAM inactive, CHT block inactive and T cell HTS 861.2.
CCCCNC(=O)C(Cc1ccccc1)NS(=O)(=O)c1ccc2c(c1)c(=O)n(C)c(=O)n2C (centres undefined) was read as VLA-4 inh 50.2*, CHT PAM inactive, CHT block inactive, T cell HTS 570.1 and VLA-4 mod pick -4.9.
COc1ccccc1N1CCN(CCCNc2cc(=O)n(C)c(=O)n2C)CC1 was read as VLA-4 inh 54.8*, CHT PAM inactive, CHT block inactive, T cell HTS 115.2 and VLA-4 mod pick 10.0.
`Cc1ccc(NC(=O)Cn2c(=O)oc3ccccc32)cc1` gave VLA-4 inh 8.3, CHT PAM inactive, CHT block inactive and T cell HTS 258.5.
O=[N+]([O-])c1ccccc1S(=O)(=O)N1CCN(c2ccccc2)CC1 was read as VLA-4 inh 0.0, CHT PAM inactive, CHT block inactive and T cell HTS 503.0.
Screening Cc1cccc(NC(=S)NC2CC3C=CC2C3)c1 (centres undefined) returned VLA-4 inh 0.6, CHT PAM inactive, CHT block inactive and T cell HTS 403.7.
For COc1ccc(-n2c(COc3cccc4ccccc34)nnc2SCC(=O)NCc2ccco2)cc1 the results were VLA-4 inh 9.2, CHT PAM inactive, CHT block inactive and T cell HTS 231.9.
CSc1ncccc1C(=O)OCC(=O)c1ccc(S(=O)(=O)N2CCCCC2)cc1 was read as VLA-4 inh -1.4, CHT PAM inactive, CHT block inactive and T cell HTS 540.3.
Screening O=C(Nc1ccc(F)cc1)Nc1cccnc1 returned VLA-4 inh -5.7, CHT PAM inactive, CHT block inactive, T cell HTS 199.5 and VLA-4 mod pick -3.0.

Screens deposited in PubChem BioAssay by several laboratories.
